Laboratory results published in article PMC3257516 (Bioorganic & medicinal chemistry, 2011).
Where “and” joins values, the source holds several entries; their conditions need not be identical. Identical values can stand only once. Entries after “also recorded” stand apart in the source; their conditions may differ. Each block holds one molecule with its values, some of them ahead of it.

Assays:
HPPK [1] = settings: cited from earlier work
[2] = Chemical stability of the inhibitors; assay type: physicochemical; settings: compound not in complex with HPPK
E. coli HPPK = E. coli HPPK (Escherichia coli, UniProt P26281); assay: HPPK enzyme inhibition assay with [α-32P]-ATP; assay type: biochemical; settings: ratio of IC50 values, 19 versus 17
Sequence of E. coli HPPK (P26281 whole entry): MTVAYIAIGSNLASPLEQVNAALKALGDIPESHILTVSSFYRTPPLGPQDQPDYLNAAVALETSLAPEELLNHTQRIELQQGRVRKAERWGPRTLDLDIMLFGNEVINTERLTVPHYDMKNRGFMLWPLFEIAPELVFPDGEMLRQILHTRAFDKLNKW

HPPK [3] = molecular target: HPPK (Escherichia coli, UniProt P26281); assay: Fluorometric titration of HPPK with inhibitor; assay type: binding, E. coli; settings: ratio of Kd values, 19 versus 17
Sequence of HPPK (Escherichia coli, UniProt P26281) (P26281 whole entry): as above
Outline: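 Fluorescence titration of HPPK (initial 10 μM) with inhibitor dissolved in DMSO, added as aliquots from a 500 μM stock. Excitation/emission 420/450 nm or 450/480 nm depending on compound; slits 1 and 4 nm. Kd from nonlinear least-squares fit of fluorescence change to a quadratic single-site binding equation using total enzyme and total inhibitor concentrations.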

SMILES: Nc1ncnc2c1ncn2[C@@H]1O[C@H](COP(=O)(O)OP(=O)(O)OP(=O)(O)O)[C@@H](O)[C@H]1O [MgATP]
Kd (HPPK [1]; read-out: Kd for the binding of MgATP to HPPK): 2.6 to 4.5 µM

SMILES: CC1(C)Nc2nc(N)[nH]c(=O)c2N=C1C(=O)NCCN1CCC(SC[C@H]2O[C@@H](n3cnc4c(N)ncnc43)[C@H](O)[C@@H]2O)CC1 [Compound 19, 2-amino-7,7-dimethyl-4-oxo-3,4,7,8-tetrahydro-pteridine-6-carboxylic acid (2-{4-[5-(6-amino-purin-9-yl)-3,4-dihydroxy-tetrahydro-furan-2-ylmethylsulfanyl]-piperidin-1-yl}-ethyl)-amide]
chemical stability [2]: stable
increased inhibition ability over 17 (E. coli HPPK): 30 fold
increased binding affinity over 17 (HPPK [3]): 60 fold and ~ 60 fold

SMILES: CC1(C)Nc2nc(N)[nH]c(=O)c2N=C1CNCCN1CCC(SCC2OC(n3cnc4c(N)ncnc43)C(O)C2O)CC1 (centres unmarked) [Compound 18, 2-amino-6-[(2-{4-[5-(6-amino-purin-9-yl)-3,4-dihydroxy-tetrahydro-furan-2-ylmethylsulfanyl]-piperidin-1-yl}-ethylamino)-methyl]-7,7-dimethyl-7,8-dihydro-3H pteridin-4-one]
chemical stability [2]: not stable; also recorded: tends to degrade

chemical stability [2]: stable
SMILES: Nc1nc2ncc(CNCCN3CCC(SC[C@H]4O[C@@H](n5cnc6c(N)ncnc65)[C@H](O)[C@@H]4O)CC3)nc2c(=O)[nH]1 [Compound 17, 2-amino-6-[(2-{4-[5-(6-amino-purin-9-yl)-3,4-dihydroxy-tetrahydro-furan-2-ylmethylsulfanyl]-piperidin-1-yl}-ethylamino)-methyl]-3H-pteridin-4-one]

SMILES: Nc1nc2c(c(=O)[nH]1)N=C(CO)CN2 [HP, 6-hydroxymethyl-7,8-dihydropterin]
Kd for the binding of HP to ligand-free HPPK (HPPK [1]): mM range
Kd for the binding of HP to the HPPK MgATP complex (HPPK [1]): sub-μM range
